According to ChEMBL document CHEMBL5316280, “Development of N-(1-Adamantyl)benzamides as Novel Anti-Inflammatory Multitarget Agents Acting as Dual Modulators of the Cannabinoid CB2 Receptor and Fatty Acid Amide Hydrolase” (J Med Chem, 2023):
pEC50, pIC50, pKi: −log10 of the molar value. Active and inactive are the calls of the source. The calls are words filed in the database; no cut-off is given here.

What was measured:
Cannabinoid receptor 1 [1] = biological target: T1, Cannabinoid receptor 1 (Homo sapiens, UniProt P21554); test: Displacement of [3H]CP55940 from recombinant human CB1 receptor expressed in HEK293 cell membrane incubated for 60 mins by beta scintillation counter method
T1 sequence (P21554 whole entry): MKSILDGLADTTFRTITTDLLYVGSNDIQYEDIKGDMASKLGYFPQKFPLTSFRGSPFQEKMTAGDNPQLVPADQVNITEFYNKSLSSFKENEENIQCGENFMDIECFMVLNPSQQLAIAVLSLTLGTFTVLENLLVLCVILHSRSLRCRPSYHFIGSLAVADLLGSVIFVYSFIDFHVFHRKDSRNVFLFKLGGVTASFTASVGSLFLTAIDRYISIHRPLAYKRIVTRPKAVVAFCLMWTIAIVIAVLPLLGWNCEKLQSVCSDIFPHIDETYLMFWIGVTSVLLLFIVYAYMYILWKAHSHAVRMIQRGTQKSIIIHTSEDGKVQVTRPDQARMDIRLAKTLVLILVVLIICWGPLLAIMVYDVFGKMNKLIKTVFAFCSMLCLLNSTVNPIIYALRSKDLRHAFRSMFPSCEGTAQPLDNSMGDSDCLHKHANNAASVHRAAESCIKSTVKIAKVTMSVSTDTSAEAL

THP-1 [2] = test: Antiinflammatory activity in human THP-1 macrophages assessed as increase in IL-4 level incubated for 24 hrs by ELISA based qRT-PCR analysis; type: functional, cell-based
Summary of the method: (§1)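 THP-1 cells were seeded at 1 x 10⁵ cells/ml for 48 h. For macrophages, cells were differentiated with 0.01 µM PMA for 48 h; monocytes received no PMA. Cells were then given 24 h with or without 10 µg/ml LPS, plus ligands alone or with the CB2R inverse agonist JTE907 (10 µM). Cytokines were measured in 5 µL supernatant (from 1 x 10⁴ cells) by ProQuantum immunoassay, read as pg/ml from kit titration curves; n=3.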

Cannabinoid receptor 2 [3] = biological target: Cannabinoid receptor 2 (Homo sapiens, UniProt P34972); test: Agonist activity at human CB2 receptor overexpressed in CHO-K1 cells assessed as cAMP level incubated for 30 mins by luminescence based assay; type: functional, cell-based
Chain of Cannabinoid receptor 2 (Homo sapiens, UniProt P34972) (P34972 whole entry): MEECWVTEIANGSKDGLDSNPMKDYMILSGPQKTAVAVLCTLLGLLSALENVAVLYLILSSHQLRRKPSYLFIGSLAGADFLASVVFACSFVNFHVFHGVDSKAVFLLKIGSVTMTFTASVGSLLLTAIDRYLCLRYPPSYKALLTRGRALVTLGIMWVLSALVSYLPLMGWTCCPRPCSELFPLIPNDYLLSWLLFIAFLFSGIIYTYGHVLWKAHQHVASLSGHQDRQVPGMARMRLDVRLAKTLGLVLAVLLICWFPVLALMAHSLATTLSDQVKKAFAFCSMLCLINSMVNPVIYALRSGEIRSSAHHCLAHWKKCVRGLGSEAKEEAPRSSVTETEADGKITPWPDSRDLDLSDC
Summary of the method: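 CHO-K1 cells overexpressing human CB2R were plated at 30 000 cells/well and held overnight at 37 °C, 5% CO2. Test samples were added as dose–response solutions with NKH-477 to stimulate adenylate cyclase, then incubated 30 min at 37 °C. cAMP was detected by luminescence after cell lysis. Values were normalized to NKH-477 alone as 100% response. Three independent experiments were run in triplicate.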

THP-1 [4] = test: Antiinflammatory activity in human THP-1 macrophages assessed as decrease in IL-1beta level incubated for 24 hrs in presence of […] by ELISA based qRT-PCR analysis; type: functional, cell-based
Summary of the method: as §1

THP-1 [5] = test: Antiinflammatory activity in human THP-1 monocytes assessed as decrease in IL-1beta level incubated for 24 hrs by ELISA based qRT-PCR analysis; type: functional, cell-based
Summary of the method: as §1

Cannabinoid receptor 2 [6] = biological target: Cannabinoid receptor 2 (Mus musculus, UniProt P47936); test: Agonist activity at mouse CB2 receptor transfected in CHO-K1 cells assessed as beta2-arrestin recruitment incubated for 90 mins by luminescence based assay; type: functional, cell-based
Chain of Cannabinoid receptor 2 (Mus musculus, UniProt P47936) (P47936 whole entry): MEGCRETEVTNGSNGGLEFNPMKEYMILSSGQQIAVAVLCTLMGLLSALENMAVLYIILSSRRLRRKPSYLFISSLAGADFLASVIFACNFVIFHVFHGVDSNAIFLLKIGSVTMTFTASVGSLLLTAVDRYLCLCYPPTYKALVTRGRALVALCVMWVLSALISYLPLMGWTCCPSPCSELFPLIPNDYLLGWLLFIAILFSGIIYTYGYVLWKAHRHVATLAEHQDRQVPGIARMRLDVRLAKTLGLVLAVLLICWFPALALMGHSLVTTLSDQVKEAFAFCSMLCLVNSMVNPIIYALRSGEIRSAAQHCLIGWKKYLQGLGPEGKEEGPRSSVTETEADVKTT
Summary of the method: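 PathHunter eXpress kit using mouse CB2 receptor in CHO-K1 cells. Cells were seeded 48 h before the assay in kit medium. Compounds in cell plating reagent were incubated 90 min at 37 °C, 5% CO2. Working detection solution was then added for 60 min at room temperature to read β-arrestin recruitment.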

[7] = biological target: T2, Fatty-acid amide hydrolase 1 (Homo sapiens, UniProt O00519); test: Inhibition of recombinant human FAAH using AMC-AA as substrate preincubated for 10 mins followed by substrate addition measured after 2 hrs by fluorometric assay
T2 sequence (O00519 whole entry): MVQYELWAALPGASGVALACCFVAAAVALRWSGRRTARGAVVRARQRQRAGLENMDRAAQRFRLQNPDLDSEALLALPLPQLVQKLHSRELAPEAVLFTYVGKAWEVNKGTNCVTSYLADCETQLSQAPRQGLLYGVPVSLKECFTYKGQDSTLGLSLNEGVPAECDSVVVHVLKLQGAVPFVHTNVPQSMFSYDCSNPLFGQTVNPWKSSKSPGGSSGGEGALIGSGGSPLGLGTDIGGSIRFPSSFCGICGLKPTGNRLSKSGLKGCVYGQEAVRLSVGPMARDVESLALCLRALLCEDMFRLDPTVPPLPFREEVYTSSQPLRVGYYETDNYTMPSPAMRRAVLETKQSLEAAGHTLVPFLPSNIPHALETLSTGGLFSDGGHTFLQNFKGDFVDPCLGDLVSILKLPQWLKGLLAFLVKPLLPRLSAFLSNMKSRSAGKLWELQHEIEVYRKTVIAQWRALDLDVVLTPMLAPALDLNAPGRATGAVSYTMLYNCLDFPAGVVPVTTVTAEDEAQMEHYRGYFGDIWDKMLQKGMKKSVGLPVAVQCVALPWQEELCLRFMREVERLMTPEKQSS
Summary of the method: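 Human recombinant FAAH preincubated with inhibitor at various concentrations in Tris-HCl 125 mM, Na₂EDTA 1 mM, pH 9.0, 10 min at room temperature with shaking. AMC-AA substrate then added (1 µM final); fluorescence read every 30 s for 2 h at 37 °C (ex 340/em 450 nm). Percent inhibition from no-inhibitor controls and no-enzyme blanks; IC50 from at least three independent runs in triplicate.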

THP-1 [8] = test: Antiinflammatory activity in human THP-1 macrophages assessed as decrease in IL-6 level incubated for 24 hrs by ELISA based qRT-PCR analysis; type: functional, cell-based
Summary of the method: as §1

THP-1 [9] = test: Antiinflammatory activity in human THP-1 macrophages assessed as increase in IL-4 level incubated for 24 hrs in presence of […] by ELISA based qRT-PCR analysis; type: functional, cell-based
Summary of the method: as §1

THP-1 [10] = test: Antiinflammatory activity in human THP-1 monocytes assessed as decrease in IL-1beta level incubated for 24 hrs in presence of […] by ELISA based qRT-PCR analysis; type: functional, cell-based
Summary of the method: as §1

THP-1 [11] = test: Antiinflammatory activity in human THP-1 monocytes assessed as decrease in IL-6 level incubated for 24 hrs by ELISA based qRT-PCR analysis; type: functional, cell-based
Summary of the method: as §1

THP-1 [12] = test: Antiinflammatory activity in human THP-1 macrophages assessed as decrease in IL-1beta level incubated for 24 hrs by ELISA based qRT-PCR analysis; type: functional, cell-based
Summary of the method: as §1

THP-1 [13] = test: Antiinflammatory activity in human THP-1 monocytes assessed as increase in IL-10 level incubated for 24 hrs in presence of […] by ELISA based qRT-PCR analysis; type: functional, cell-based
Summary of the method: as §1

THP-1 [14] = test: Antiinflammatory activity in human THP-1 monocytes assessed as decrease in IFNgamma level incubated for 24 hrs by ELISA based qRT-PCR analysis; type: functional, cell-based
Summary of the method: as §1

THP-1 [15] = test: Antiinflammatory activity in human THP-1 macrophages assessed as increase in IL-10 level incubated for 24 hrs in presence of […] by ELISA based qRT-PCR analysis; type: functional, cell-based
Summary of the method: as §1

Cannabinoid receptor 1 [16] = biological target: T1, Cannabinoid receptor 1; test: […] human CB1 receptor in CHO cells incubated for 15 mins by plate reader analysis relative to control; type: cell-based
Summary of the method: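 CHO-CB1 C3 cells (human CB1) were seeded at 8000 cells/well in medium with dialyzed FBS and preincubated 15 min at 37 °C. Compounds or the CP55940 control were added for 15 min at 37 °C, then forskolin 10 µM for 5 min. cAMP was read by HTRF after 1 h at room temperature (λex 320 nm, λem 620-665 nm).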

THP-1 [17] = test: Antiinflammatory activity in human THP-1 monocytes assessed as decrease in TNFalpha level incubated for 24 hrs in presence of […] by ELISA based qRT-PCR analysis; type: functional, cell-based
Summary of the method: as §1

THP-1 [18] = test: Antiinflammatory activity in human THP-1 monocytes assessed as decrease in IL-6 level incubated for 24 hrs in presence of […] by ELISA based qRT-PCR analysis; type: functional, cell-based
Summary of the method: as §1

THP-1 [19] = test: Antiinflammatory activity in human THP-1 macrophages assessed as decrease in IFNgamma level incubated for 24 hrs by ELISA based qRT-PCR analysis; type: functional, cell-based
Summary of the method: as §1

THP-1 [20] = test: Antiinflammatory activity in human THP-1 monocytes assessed as decrease in IFNgamma level incubated for 24 hrs in presence of […] by ELISA based qRT-PCR analysis; type: functional, cell-based
Summary of the method: as §1

SMILES	pKi (Cannabinoid receptor 1 [1])	Activity (THP-1 [2])	pEC50 (Cannabinoid receptor 2 [3])	Activity (THP-1 [4])	Activity (THP-1 [5])	pEC50 (Cannabinoid receptor 2 [6])	pIC50 [7]	Activity (THP-1 [8])	Activity (THP-1 [9])	Activity (THP-1 [10])	Activity (THP-1 [11])	Activity (THP-1 [12])	Activity (THP-1 [13])	Activity (THP-1 [14])	Activity (THP-1 [15])	Emax (Cannabinoid receptor 1 [16]) [%]	Activity (THP-1 [17])	Activity (THP-1 [18])	Activity (THP-1 [19])	Activity (THP-1 [20])
CCCCCOc1ccccc1C(=O)NC12CC3CC(CC(C3)C1)C2	6.82	Active	7.06	inactive	inactive	7.62	5.21	Active	inactive	inactive	inactive	Active	inactive	Active	inactive	100	inactive	inactive	Active	inactive
O=C(NC12CC3CC(CC(C3)C1)C2)c1ccccc1OCC1CCCCC1	7.17	Active	6.55	inactive	Active	7.97	5.47	Active	inactive	inactive	Active	Active	inactive	Active	inactive	75	inactive	inactive	Active	inactive
O=C(NC12CC3CC(CC(C3)C1)C2)c1ccccc1OCc1ccccc1	6.62	Active	6.91	inactive	Active	7.29	5.40	inactive	inactive	inactive	inactive	Active	inactive	Active	inactive	100	inactive	inactive	Active	inactive
